# Measured values published in paper PMC2826548 (Journal of structural biology, 2009).
# Like-named read-outs stand apart in the source and are kept apart here.
# Key:
# K2Pg [1] = target: T1, K2Pg (Homo sapiens, UniProt P00747, C188G/E240D/L256Y); assay: SPR binding of VEK-30 variants to immobilized K2Pg
# T1 sequence (P00747 184-262 C188G/E240D/L256Y): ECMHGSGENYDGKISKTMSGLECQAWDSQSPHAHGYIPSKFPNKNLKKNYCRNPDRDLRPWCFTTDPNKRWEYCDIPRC
# In short: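 Recombinant peptide analytes (GB1-fusion, thrombin-cleaved, GS N-terminal remnant) were run at 25 °C. K2Pg at 100 μg/ml in 0.1 M NaOAc pH 4.0 was amine-coupled (NHS/EDC, ethanolamine block). A K2Pg-free reference cell was subtracted. KD = kd/ka.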
# [2] = CD α-helix content of VEK-30 peptides in absence of K2Pg; assay type: physicochemical; details: 222 nm, 30 μM peptide, 100 mM sodium phosphate, pH 7.4, room temperature
# In short: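 Recombinant peptides (His6-GB1 fusion expressed in E. coli BL21(DE3), thrombin-cleaved, GS N-terminal remnant; variants by site-directed mutagenesis; integrity checked by MALDI-TOF). Spectra recorded 200–250 nm in a 1 mm quartz cell without K2Pg. Concentration set by A280. Helix fraction derived from mean residue ellipticity at 222 nm as f_α = (−[θ]222 − 2340)/30,300.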
# [3] = Sedimentation equilibrium analytical ultracentrifugation; assay type: physicochemical; details: sedimentation equilibrium (and NMR correlation time)
# K2Pg [4] = target: T1, K2Pg; details: variant kringle vs K2Pg parent; ref [5]; cited from earlier work
# [5] = tested on: other isolated Pg kringle domains; details: cited from earlier work
# [6] = target: Human K2Pg(C4G/E56D/L72Y), isolated kringle 2 domain of human plasminogen (human)
# [7] = target: Human K2Pg(C4G/E56D/L72Y), isolated kringle 2 domain of human plasminogen (human); assay: AUC
# [8] = target: Human K2Pg(C4G/E56D/L72Y), isolated kringle 2 domain of human plasminogen (human); assay: SPR
Substance,Kd [8] [nM],koff [8] [s⁻¹],kon [8] [M⁻¹ s⁻¹],also measured
H-GSVEKLTADAELQRLKNERHEEAELERLKSEY-OH [VEK-30],–,–,–,"koff (K2Pg [1]; pH 7.4, read-out: koff (dissociation rate constant)): 0.0293 s⁻¹; kon (K2Pg [1]; pH 7.4, read-out: kon (association rate constant)): 454000 M⁻¹ s⁻¹; Apo-helicity (% α-helix in absence of K2Pg) [2]: 34%; association state in solution [3]: monomeric form; affinity enhancement of K2Pg(C4G/E56D/L72Y) compared with K2Pg parent (K2Pg [4]): approximately 15 fold; specificity of binding to Pg for the kringle 2 domain ([5]; background statement in Introduction, no reference printed in that sentence): highly specific; affinity for the other isolated Pg kringle domains ([5]; ref [5],[33]): no measurable affinity"
"VEK-30, 30-amino acid residue internal peptide from the streptococcal M-like plasminogen binding protein PAM",65,0.0293,454000,Kd [6]: 40 nM; stoichiometry N (VEK-30 per K2Pg) [7]: 1; stoichiometry N (VEK-30 per K2Pg) [8]: 1
VEK-30[D7A/E9A] (peptide),371,0.0967,261000,–
VEK-30[D7A] (peptide),446,0.0561,126000,–
VEK-30[D7N/E9Q] (peptide),1710,0.086,50400,–
VEK-30[D7N] (peptide),1940,0.0704,36200,–
